Published values collected from several papers.
Compare with care: the assays were run in different laboratories.
Target: Tyrosine-protein kinase ZAP-70 (ZAP70, Homo sapiens, UniProt P43403)
One construct used (P43403 1-619): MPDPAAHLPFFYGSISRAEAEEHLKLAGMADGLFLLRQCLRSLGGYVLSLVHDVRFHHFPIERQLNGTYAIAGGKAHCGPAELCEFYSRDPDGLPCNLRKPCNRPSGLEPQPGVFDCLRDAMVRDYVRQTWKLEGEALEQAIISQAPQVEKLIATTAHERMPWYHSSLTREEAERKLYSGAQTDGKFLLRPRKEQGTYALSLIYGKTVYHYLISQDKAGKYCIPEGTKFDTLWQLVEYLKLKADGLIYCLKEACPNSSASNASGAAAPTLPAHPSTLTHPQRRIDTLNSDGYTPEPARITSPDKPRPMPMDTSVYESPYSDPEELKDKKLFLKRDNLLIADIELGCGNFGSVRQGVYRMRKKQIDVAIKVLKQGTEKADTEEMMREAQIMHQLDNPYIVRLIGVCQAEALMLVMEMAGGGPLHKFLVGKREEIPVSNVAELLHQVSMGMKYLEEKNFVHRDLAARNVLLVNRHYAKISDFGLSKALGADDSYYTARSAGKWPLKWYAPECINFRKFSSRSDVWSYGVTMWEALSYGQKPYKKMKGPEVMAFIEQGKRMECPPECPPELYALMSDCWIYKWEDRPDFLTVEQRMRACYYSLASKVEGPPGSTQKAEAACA

C[C@@H](c1ccc(-n2cnc3c(N)ncnc32)cc1)N1CCc2nn(C)c(Cc3ccccc3)c2C1=O  remaining binding (binding; competition with immobilised ligand; 0.1 µM): 94%
O=C(NCC1CCOCC1)c1n[nH]cc1NC(=O)c1c(F)cccc1F  remaining binding (binding; competition with immobilised ligand; 1 µM): 100%
CS(=O)(=O)NCC[C@H](NC(=O)c1cncc2c1cnn2-c1ccc(F)cc1)c1ccnc(S(C)(=O)=O)c1  remaining binding (cell-free assay; competition with immobilised ligand; 1 µM): 80%
c1cncc(-c2cccc(Nc3nccc(NC4CCCCC4)n3)c2)c1  remaining binding (binding; competition with immobilised ligand; 10 µM): 91%
Cc1cnn2ncc(-c3ccnc(N(C)C)n3)c2c1  remaining binding (binding; 1 µM): 100%
Cc1cnc(Nc2ccc(C(=O)N3CCC(N4CCCC4)CC3)cc2)nc1-c1cc2ccccc2s1  remaining binding (binding; competition with immobilised ligand; 1 µM): 46%
FC(F)(F)Oc1cccc(-c2cnc3ccc(-c4ccncc4)nn23)c1  remaining binding (binding; competition with immobilised ligand; 5 µM): 69%
Cc1cc(-n2nc(Cc3cc(F)cc(C(F)(F)F)c3)nc2C)ccc1C(N)=O  remaining binding (cell-free assay; competition with immobilised ligand; 1 µM): 82%
CC1CCCN1c1nccc(-c2cnn3ncccc23)n1 (stereo not shown)  remaining binding (binding; 1 µM): 100%
CC(C)(C)c1ccc(-c2nc(CBr)nn2-c2cccc(O)c2)cc1  remaining binding (cell-free assay; competition with immobilised ligand; 10 µM): 80%
Cc1nc(N2CC[C@@H](O)C2)ncc1-c1cc(C(F)(F)F)cc2[nH]ncc12  remaining binding (binding; competition with immobilised ligand; 1 µM): 65%
c1cnn2ncc(-c3ccnc(N4CCC45COC5)n3)c2c1  remaining binding (binding; 1 µM): 80%
CN(C)c1ncnc(-c2ccc3nc(Nc4cc(CN5CCN(C(=O)CC(F)(F)F)CC5)ccn4)[nH]c3c2)c1Cl  remaining binding (cell-free assay; competition with immobilised ligand; 1 µM): 100%
O=C(c1ccc(Nc2ncc(Cl)c(-c3ccc(Cl)s3)n2)cc1)N1CCC(N2CCCC2)CC1  remaining binding (binding; competition with immobilised ligand; 1 µM): 23%
C[C@@H]1CCN(c2nccc(-c3cnn4ncccc34)n2)C1  remaining binding (binding; 1 µM): 75%
O=C(O)[C@H]1[C@H](Cn2nnc3ccccc3c2=O)CC[C@@H]1C(=O)c1ccc(OCCC2CCOCC2)cc1  remaining binding (cell-free assay; competition with immobilised ligand; 1 µM): 100%
COc1cnc(Nc2cccc(S(N)(=O)=O)c2)nc1N1CCN(c2ccccc2)C(=O)C1  remaining binding (binding; competition with immobilised ligand; 1 µM): 43%
CN(C)c1nccc(-c2cnc3ncccn23)n1  remaining binding (binding; 1 µM): 90%
CCOC(=O)c1cc2cc(-c3cc(C(=O)NCc4ccc(C(=O)O)cc4)nn3C)ccc2[nH]1  remaining binding (cell-free assay; competition with immobilised ligand; 0.1 µM): 98%
CN(CCCC(F)(F)F)c1nccc(-c2cnn3ncccc23)n1  remaining binding (binding; 1 µM): 100%
O=C(NCc1ncc(C(F)(F)F)cc1Cl)c1ccc2c(c1)C1(CCS(=O)(=O)CC1)[C@@H](C1CC1)N2S(=O)(=O)c1ccc(F)cc1  remaining binding (cell-free assay; competition with immobilised ligand; 1 µM): 72%
N[C@H]1CCN(c2nccc(-c3cnn4ncccc34)n2)C1  remaining binding (binding; 1 µM): 100%
C[C@@H]1CN(c2ccc3ncc(-c4ccc5[nH]nc(C6CC6)c5c4)n3n2)C[C@H](C)O1  remaining binding (binding; competition with immobilised ligand; 50 nM): 100%
C[C@@H](c1cccc(C#N)c1)n1cc(Cl)cc(C(N)=O)c1=N  remaining binding (cell-free assay; competition with immobilised ligand; 1 µM): 84%
O=C(c1ccc(Nc2ncc(Cl)c(-c3cc4ccccc4s3)n2)cc1)N1CCC(N2CCCC2)CC1  remaining binding (binding; competition with immobilised ligand; 1 µM): 10%
